# In the library only some 1.4% were active in any assay of this set; here they are far more common.
# FXIIa inh = human FXIIa protease inhibitors, primary screen, biochemical, 1536-well. purified FXIIa, Boc-QGR-AMC fluorogenic substrate, 2 h. Coagulation factor XII (Homo sapiens), P00748. hit rate 0.3% among 220,000. inhibition, % at 5 µM; in the data active = inhibition above about 40%;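 also: 0% = enzyme with no compound and 100% = blank without enzyme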
# Target sequence (P00748 20-372 limits assumed): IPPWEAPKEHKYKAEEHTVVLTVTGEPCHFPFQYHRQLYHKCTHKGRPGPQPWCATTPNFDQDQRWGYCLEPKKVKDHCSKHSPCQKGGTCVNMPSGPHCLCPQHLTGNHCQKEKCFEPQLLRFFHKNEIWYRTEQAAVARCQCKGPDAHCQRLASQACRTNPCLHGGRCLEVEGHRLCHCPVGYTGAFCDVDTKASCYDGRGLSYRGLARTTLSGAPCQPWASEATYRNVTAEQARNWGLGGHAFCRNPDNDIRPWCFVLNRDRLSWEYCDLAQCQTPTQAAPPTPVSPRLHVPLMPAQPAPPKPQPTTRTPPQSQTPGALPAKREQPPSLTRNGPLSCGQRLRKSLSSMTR
# Target sequence (P00748 373-615 limits assumed): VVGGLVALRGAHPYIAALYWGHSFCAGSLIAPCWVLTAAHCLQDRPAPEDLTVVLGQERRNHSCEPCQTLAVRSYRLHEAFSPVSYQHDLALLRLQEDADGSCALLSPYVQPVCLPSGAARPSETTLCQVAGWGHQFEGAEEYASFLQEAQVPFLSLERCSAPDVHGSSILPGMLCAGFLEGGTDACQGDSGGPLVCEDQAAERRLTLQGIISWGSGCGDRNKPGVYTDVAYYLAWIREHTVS
# KLK5 inh = human KLK5 protease inhibitors, primary screen, biochemical, 1536-well | Kallikrein-5 (Homo sapiens), Q9Y337 | hit rate 0.59% among 210,000 | AID 873, 2007 | inhibition, % at 5 µM | recombinant hK5, fluorogenic AMC substrate cleavage;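 active = inhibition of 40% or more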;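 also: 0% = enzyme controls without compound and 100% = no-enzyme blanks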
# m-calpain inh = inhibitors of pig calpain II, primary screen, biochemical, fluorogenic peptide substrate, 1536-well; hit rate 0.37% among 220,000; AID 1236, 2008; purified calpain II, 30 min; inhibition, % at 16 µM;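 active = inhibition above about 50%, limit read from the data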
# Thrombin inh = human alpha-thrombin inhibitors, primary screen, counter-screen for coagulation protease inhibitor project, biochemical, 1536-well, fluorogenic AMC substrate | Prothrombin (Homo sapiens), P00734 | Boc-VPR-AMC fluorogenic substrate cleavage | inhibition, % at 5 µM | hit rate 0.26% among 220,000;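 active = inhibition at or above 40%; inactive = inhibition below 40%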;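 also: 0% = enzyme with no compound and 100% = wells without enzyme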
#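 Assay system: human alpha-thrombin enzyme. Reagent: Boc-VPR-AMC substrate, 15 µM final. Compound dosing: one concentration per compound, 5 µM, with 0.2% DMSO. Incubation: room-temperature reaction. Technique: AMC fluorescence, 355/460 nm. Measure: % inhibition relative to enzyme controls and enzyme-free blanks.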
# FXIa inh 1536 = human FXIa protease inhibitors, primary screen, biochemical, 1536-well. inhibition, % at 5 µM. hit rate 0.14% among 220,000. purified FXIa, Boc-Glu-Ala-Arg-AMC fluorogenic substrate;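 active = inhibition of at least 40%; inactive = inhibition below 40%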;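 also: fluorescence of freed AMC excited at 355 nm; 0% = enzyme without compound and 100% = no enzyme blank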
# The depositor's hits bear a star; · = not tested or not shown.
SMILES,FXIIa inh,KLK5 inh,m-calpain inh,Thrombin inh,FXIa inh 1536
O/N=C(\c1ccc(Cl)cc1)c1cc2ccccc2o1,26,10,65*,-3,8
Cc1ccc2c(CN3CCN(Cc4ccc5c(c4)OCO5)CC3)cc(=O)oc2c1C,37,-5,25,1,46*
CCCCCCCC1CC(/C(C)=N/NC(N)=O)OC1=O (stereo unspecified),16,-7,-10,1,9
c1cc(CNC2=NCCCCC2)ccn1,26,65*,0,11,4
S=C1NC[C@H](CC2CCCCC2)N1CCc1cccc2ccccc12,0,-2,15,-10,-4
CN(C)S(=O)(=O)c1ccc(C(=O)OCC(=O)NCc2ccco2)cc1,12,0,-18,1,3
CCOC(=O)c1c(NC(=O)CSc2nnnn2C)sc(C)c1-c1ccc(C)cc1,-14,-7,56*,-5,-3
COc1ccc(Oc2nc(C)cc(C)c2S(C)(=O)=O)cc1,14,-15,5,0,4
NNC(=O)c1ccc(OCC2CC(c3ccc(Cl)cc3)=NO2)cc1 (stereo unspecified),14,11,3,2,4
CC(=O)N/C(=C/c1ccc(OS(=O)(=O)c2ccc(C)cc2)cc1)C(=O)Nc1ccc(C(=O)O)cc1,6,1,-8,-4,-1
COC(C/C=C/[C@H](O)COCc1ccccc1)OC,31,15,13,27,24
Cc1cc(C)c2c3c(sc2n1)C(c1cccc(F)c1)C(C#N)=C(N)O3 (stereo unspecified),10,14,21,60*,4
CN(C)S(=O)(=O)c1ccc(C(=O)NCC(=O)N/N=C/c2ccccc2Cl)cc1,-1,-5,4,-5,-3
CCN(c1ccccc1)S(=O)(=O)c1ccc(C(=O)Nc2nnc(COC)o2)cc1,55*,13,18,23,11
CCOC(=O)/C(C#N)=C/N=c1ccc(C)cn1C,104*,43*,17,12,33
Cc1ccc(Oc2nn[nH]n2)cc1,-9,-1,3,-5,-11
CCOC(=O)c1cc(-c2ccc(C)cc2)n(CCC(=O)NCCN(C)C)c1C,-10,4,8,-1,-1
CCCC(=O)n1nc(-c2ccc(Cl)cc2)nc1SC,14,-4,-53,52*,0
Nc1nc(SCC(=O)Nc2ccc(OCc3ccccc3)cc2)n[nH]1,39,44*,24,-2,23
CCC(c1nnnn1Cc1cccs1)N1CCN(C2CCCC2)CC1 (stereo unspecified),12,47*,-7,0,9
Cc1cc(NC(=O)COC(=O)c2cccc(S(=O)(=O)N(C)C3CCCCC3)c2)no1,43*,9,25,4,7
Cc1ccc(NC(=O)CN(C)C(=O)CCCN2C(=O)c3ccccc3C2=O)cc1,-10,-12,60*,-4,1
Cc1cc(Cl)c(S(=O)(=O)N2CCCCCC2)cc1OCC(N)=O,13,41*,21,32,9
Cc1cc(Oc2ccc(-c3nnc(-c4ccccc4)o3)cc2[N+](=O)[O-])ccc1Cl,25,43*,38,18,20
CC(C)(C)c1cccc(C2(O)C(=O)c3ccccc3C2=O)c1O,6,-1,-5,-8,3
SMILES,FXIIa inh,KLK5 inh,m-calpain inh,Thrombin inh,FXIa inh 1536
CCN(CC)S(=O)(=O)c1ccc(Cl)c(C(=O)Oc2cccnc2)c1,6,-21,-5,-9,-6
O=C(CSc1nc2cccnc2n1Cc1ccccc1)N1CCCC1,20,46*,9,19,6
CC(O)C(=O)N/N=C/c1cccc2ccccc12 (stereo unspecified),13,41*,25,48*,6
CCOC(=O)c1ccc(Nc2c(OCC)c(=O)c2=O)cc1,5,4,16,-3,3
Cc1oc2c(c1C(=O)Nc1cccc3ccccc13)CCCC2,16,-3,58*,3,0
O=C(O)CC1(CC(=O)NCc2ccncc2)CCCCC1,41*,37,6,15,28
